Reference: ChEMBL document CHEMBL1121715, “New antiarrhythmic agents. 4. 1'-(Aminoalkyl)-1,2,3,4-tetrahydronaphthalene-1-spiro-3'-pyrrolidine-2',5'-dione derivatives” (J Med Chem, 1981)
Where “and” joins values, the source holds several entries; their conditions need not be identical. Identical values can stand only once.

How the values were obtained:
Canis familiaris [1] = experiment: MABP value was measured in anesthetized dog at 0.21+/-0.19 dose.; assay type: functional, Canis lupus familiaris
Canis familiaris [2] = organism: Canis familiaris; experiment: The dose at which toxicity was measured.; assay type: organism-based, Canis lupus familiaris; conditions: dog, in vivo
Procedure, shortened: (§1)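 Adult female dogs (6.7–14.5 kg) had two-stage ligation of the left anterior descending coronary artery the day before testing. After control ventricular rate, % ectopic beats and mean arterial pressure were recorded, the drug (HCl salt, isotonic solution) was infused iv without anesthesia at 0.1, 0.5 or 1.0 (mg/kg)/min, mostly 0.5. Infusion continued until the arrhythmia was abolished or cardiovascular/CNS toxicity appeared. Cumulative dose is given in mmol/kg; toxicity included convulsion and P-R prolongation ≥25%.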

Canis familiaris [3] = experiment: Ventricular rate was measured in anesthetized dog at 0.21+/-0.19 dose; assay type: functional, Canis lupus familiaris, Heart; conditions: in the assay text read “unanesthetized” for “anesthetized”
Procedure, shortened: (§2)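 Adult female dogs (6.7–14.5 kg) had ventricular arrhythmias from two-stage ligation of the left anterior descending coronary artery the day before. Ventricular rate (bpm) was read at maximal antiarrhythmic effect against cumulative dose.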

Mus musculus [4] = organism: Mus musculus; experiment: Percentage toxicity measured as ataxia.; assay type: organism-based; conditions: in vivo
Procedure, shortened: (§3)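 Mice (groups of 10) were dosed sc with drug in 0.9% saline and watched for 20 min for overt toxicity (ataxia, convulsions, loss of righting reflex, death) before chloroform exposure.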

[5] = Percentage toxicity measured as death of mice.; assay type: organism-based; set-up: concentration or dose not given beside the values; conditions: mouse, in vivo; read-out: Death
Mus musculus [6] = organism: Mus musculus; experiment: Percentage toxicity measured as loss of righting reflex.; assay type: organism-based; conditions: in vivo; procedure, shortened: as §3
Mus musculus [7] = experiment: Protection against chloroform induced arrhythmias was measured in mice after sc administration at given dose.; assay type: functional; conditions: Mus musculus, sc; read-out: ED50
Procedure, shortened: (§4)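 Groups of 10 unanesthetized mice got sc injection of drug in 0.9% saline. After 20 min observation they were placed one by one in chloroform-vapor-saturated air. When breathing stopped, the thorax was opened and the heart inspected by eye; coordinated ventricular contractions counted as protected.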

Mus musculus [8] = experiment: Protection against chloroform induced arrhythmias in mice after subcutaneous administration at 100 mg/kg dose.; assay type: functional; procedure, shortened: as §4
Mus musculus [9] = organism: Mus musculus; experiment: Percentage toxicity measured as convulsions.; assay type: organism-based; conditions: in vivo; procedure, shortened: as §3
Canis familiaris [10] = experiment: % ectopic beats was measured in anesthetized dog at 0.21+/-0.19 dose; 4+/-3; assay type: functional, Canis lupus familiaris, Heart
Mus musculus [11] = experiment: Ataxia was measured in mice after sc administration at given dose.; assay type: functional
Procedure, shortened: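 Mice in groups of 10 received drug sc in 0.9% saline and were watched 20 min for overt toxicity before chloroform exposure. At least three doses were given.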

Canis familiaris [12] = organism: Canis familiaris; experiment: Toxicity of blood level was measured; assay type: organism-based, Canis lupus familiaris; conditions: dog, in vivo
Procedure, shortened: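 In coronary-ligated conscious dogs under iv infusion, blood was sampled at toxicity. Drug was extracted with methylene chloride at pH 10.3 (ammonium citrate/ammonia) with another analogue as internal standard, then derivatized with heptafluorobutyrylimidazole. Assay was GC-FID on 3% JXR, quantified from drug/internal standard peak-height ratio against standard curves; results in μmol/mL.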

Canis familiaris [13] = organism: Canis familiaris; experiment: Toxicity of the compound; assay type: organism-based, Canis lupus familiaris; conditions: dog, in vivo; procedure, shortened: as §1
Canis familiaris [14] = organism: Canis familiaris; experiment: Blood level was measured in […] at 0.017 dose.; assay type: functional, Canis lupus familiaris
Canis familiaris [15] = experiment: Blood level was measured in anesthetized dog at 0.029 dose.; assay type: functional, Canis lupus familiaris
Canis familiaris [16] = experiment: % ectopic beats was measured in anesthetized dog at 0.005 dose.; assay type: functional, Canis lupus familiaris, Heart; conditions: in the assay text read “unanesthetized” for “anesthetized”
Procedure, shortened: (§5)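 Adult female dogs (6.7–14.5 kg) had the left anterior descending coronary artery ligated in two stages the day before testing. Dogs were unanesthetized. Ectopic beats (% of ventricular rate) and mean arterial pressure were read at maximal antiarrhythmic effect against the cumulative dose.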

Canis familiaris [17] = experiment: % ectopic beats was measured in anesthetized dog at 0.017 dose.; assay type: functional, Canis lupus familiaris, Heart; conditions: in the assay text read “unanesthetized” for “anesthetized”; procedure, shortened: as §5
Canis familiaris [18] = experiment: % ectopic beats was measured in anesthetized dog at 0.021d ose.; assay type: functional, Canis lupus familiaris, Heart; conditions: in the assay text read “unanesthetized” for “anesthetized”; procedure, shortened: as §5
Canis familiaris [19] = experiment: % ectopic beats was measured in anesthetized dog at 0.026 dose.; assay type: functional, Canis lupus familiaris, Heart; conditions: in the assay text read “unanesthetized” for “anesthetized”; procedure, shortened: as §5
Canis familiaris [20] = experiment: % ectopic beats was measured in anesthetized dog at 0.029 dose.; assay type: functional, Canis lupus familiaris, Heart; conditions: in the assay text read “unanesthetized” for “anesthetized”; procedure, shortened: as §5
Canis familiaris [21] = experiment: % ectopic beats was measured in anesthetized dog at 0.042 dose.; assay type: functional, Canis lupus familiaris, Heart; conditions: in the assay text read “unanesthetized” for “anesthetized”; procedure, shortened: as §5
Canis familiaris [22] = experiment: MABP value was measured in anesthetized dog at 0.005 dose.; assay type: functional, Canis lupus familiaris; conditions: in the assay text read “unanesthetized dog” for “anesthetized dog”; procedure, shortened: as §5
Canis familiaris [23] = experiment: MABP value was measured in anesthetized dog at 0.017 dose.; assay type: functional, Canis lupus familiaris; conditions: in the assay text read “unanesthetized dog” for “anesthetized dog”; procedure, shortened: as §5
Canis familiaris [24] = experiment: MABP value was measured in anesthetized dog at 0.021d ose.; assay type: functional, Canis lupus familiaris; conditions: in the assay text read “unanesthetized dog” for “anesthetized dog”; procedure, shortened: as §5
Canis familiaris [25] = experiment: MABP value was measured in anesthetized dog at 0.026 dose.; assay type: functional, Canis lupus familiaris; conditions: in the assay text read “unanesthetized dog” for “anesthetized dog”; procedure, shortened: as §5
Canis familiaris [26] = experiment: MABP value was measured in anesthetized dog at 0.029 dose.; assay type: functional, Canis lupus familiaris; conditions: in the assay text read “unanesthetized dog” for “anesthetized dog”; procedure, shortened: as §5
Canis familiaris [27] = experiment: MABP value was measured in anesthetized dog at 0.042 dose.; assay type: functional, Canis lupus familiaris; conditions: in the assay text read “unanesthetized dog” for “anesthetized dog”; procedure, shortened: as §1
Canis familiaris [28] = organism: Canis familiaris; experiment: The dose at which toxicity was measured; assay type: organism-based, Canis lupus familiaris; set-up: unit: mmol/kg; conditions: dog, in vivo; procedure, shortened: as §1
Canis familiaris [29] = experiment: Ventricular rate was measured in anesthetized dog at 0.005 dose; assay type: functional, Canis lupus familiaris, Heart; conditions: in the assay text read “unanesthetized dog” for “anesthetized dog”; procedure, shortened: as §1
Canis familiaris [30] = experiment: Ventricular rate was measured in anesthetized dog at 0.021 dose; assay type: functional, Canis lupus familiaris, Heart; conditions: in the assay text read “unanesthetized dog” for “anesthetized dog”; procedure, shortened: as §1
Canis familiaris [31] = experiment: Ventricular rate was measured in anesthetized dog at 0.029 dose; assay type: functional, Canis lupus familiaris, Heart; conditions: in the assay text read “unanesthetized dog” for “anesthetized dog”; procedure, shortened: as §1
Canis familiaris [32] = experiment: Ventricular rate was measured in anesthetized dog at 0.042 dose; assay type: functional, Canis lupus familiaris, Heart; conditions: in the assay text read “unanesthetized dog” for “anesthetized dog”; procedure, shortened: as §1
Canis familiaris [33] = experiment: Ventricular rate was measured in anesthetized dog at given 0.017 dose; assay type: functional, Canis lupus familiaris, Heart; conditions: in the assay text read “unanesthetized” for “anesthetized”; procedure, shortened: as §2
Canis familiaris [34] = experiment: Ventricular rate was measured in anesthetized dog at 0.026 dose; assay type: functional, Canis lupus familiaris, Heart

CCN(CC)CC(=O)Nc1c(C)cccc1C [LIDOCAINE] gave an MABP (Canis familiaris [1]) of 101 mmHg, a Cumulative dose (Canis familiaris [2]) of 0.27 and a Ventricular rate (Canis familiaris [3]) of 133 beats min-1. For the same molecule, the Ataxia (Mus musculus [4]) was 100%, the mortality [5] was 0% and the “Loss of righting reflex” value (Mus musculus [6]) was 100%. For the same molecule, the ED50 (Mus musculus [7]) was 260 µmol/kg, the Protection (Mus musculus [8]) was 100% and the Convulsion (Mus musculus [9]) was 100%. It also gave an Etopic beats (Canis familiaris [10]) of 4% and an ED50 (Mus musculus [11]) of 180 µmol/kg.

CCN(CC)CCCCN1C(=O)CC2(CCCc3ccc(O)cc32)C1=O (stereo unspecified) gave a Cumulative dose (Canis familiaris [2]) of 0.063, a Blood level (Canis familiaris [12]) greater than 28 µM and a Blood level (Canis familiaris [13]) of 0.01 uM ml-1. The Blood level (Canis familiaris [14]) was 0.016 uM ml-1, the Blood level (Canis familiaris [15]) was 0.007 uM ml-1 and the Etopic beats (Canis familiaris [16]) was 2%. For the same molecule, the Etopic beats (Canis familiaris [17]) was 2%, the Etopic beats (Canis familiaris [18]) was 0% and the Etopic beats (Canis familiaris [19]) was 0%. For the same molecule, the Etopic beats (Canis familiaris [20]) was 0%, the Etopic beats (Canis familiaris [21]) was 0% and the MABP (Canis familiaris [22]) was 80 mmHg. It also gave an MABP (Canis familiaris [23]) of 95 mmHg, an MABP (Canis familiaris [24]) of 70 mmHg and an MABP (Canis familiaris [25]) of 90 mmHg. For the same molecule, the MABP (Canis familiaris [26]) was 90 mmHg, the MABP (Canis familiaris [27]) was 100 mmHg and the Cumulative dose (Canis familiaris [28]) was > 0.058 and > 0.126. The Ventricular rate (Canis familiaris [29]) was 162 beats min-1, the Ventricular rate (Canis familiaris [30]) was 168 beats min-1 and the Ventricular rate (Canis familiaris [31]) was 141 beats min-1. For the same molecule, the Ventricular rate (Canis familiaris [32]) was 147 beats min-1, the Ventricular rate (Canis familiaris [33]) was 153 beats min-1 and the Ventricular rate (Canis familiaris [34]) was 132 beats min-1. The Ataxia (Mus musculus [4]) was 0%, the mortality [5] was 0% and the “Loss of righting reflex” value (Mus musculus [6]) was 0%. The ED50 (Mus musculus [7]) was 130 µmol/kg, the Protection (Mus musculus [8]) was 100% and the Convulsion (Mus musculus [9]) was 0%.
